Published values from different studies.
Protocols differ between the studies behind these lines.
Target: Mitogen-activated protein kinase 13 (MAPK13, Homo sapiens, UniProt O15264)

| SMILES | observed | action | technique | tested at | measurement | result |
| --- | --- | --- | --- | --- | --- | --- |
| Cn1c2c(Cl)c(Cl)ccc2c2cc[nH]c(=O)c21 | thermal stability | – | DSF | 10 µM | ΔTm | -0.4 °C |
| CNC(=O)c1cc(Oc2ccc(NC(=O)Nc3ccc(Cl)c(C(F)(F)F)c3)cc2)ccn1 | enzyme activity | inhibitor | – | 0.3 µM | inhibition | -6% |
| Cc1cc(NC(=O)c2cccc3cc(-c4cccc5[nH]nc(N)c45)ccc23)ccc1F | enzyme activity | inhibitor | – | 0.1 µM | activity vs control | 101% |
| O=C1Nc2ccc(Cl)cc2C1=Cc1cc(Cl)c(O)c(Cl)c1 | cell-free assay | – | – | 0.5 µM | remaining signal | 97.8% |
| CCN1CCC2(CC1)NC(=O)c1c(c3ccc(Cl)c(Cl)c3n1C)C2C#N (racemic) | thermal stability | – | DSF | 10 µM | ΔTm | 0.6 °C |
| CN1CC(Oc2cnc(C#N)cc2-c2ccn3nc(NC(=O)C4CC4)cc3c2)C1 | enzyme activity | inhibitor | – | 1 µM | inhibition | -1% |
| COc1cc(Cl)c(C(=O)N[C@@H](CN[C@H]2CC[C@@H](N)CC2)Cc2ccc(C#N)cc2)cc1-c1ccc(CN[C@H](C)c2ccc(C)cc2)o1 | enzyme activity | inhibitor | – | 1 µM | remaining activity | 101% |
| CCN(CC)c1ccc(C2=NNC(=O)CC2C)cc1[N+](=O)[O-] (stereo not drawn) | enzyme activity | inhibitor | – | 10 µM | remaining activity | 97% |
| Cc1noc([C@H]2C[C@@H](c3ccc(C(F)(F)F)cc3)CN(C(=O)N3CCS(=O)(=O)C3)C2)n1 | cell-free assay | – | competition with immobilised ligand | 1 µM | remaining binding | 100% |
| CC(C)(C)c1nc(-c2cccc(NS(=O)(=O)c3c(F)cccc3F)c2F)c(-c2ccnc(N)n2)s1 | enzyme activity | inhibitor | radiometric | 1 µM | remaining activity | 85% |
| COc1cc(Nc2cnc(C#N)c(O[C@H](C)CN(C)C)n2)ncc1-c1cnn(C)c1 | enzyme activity | inhibitor | radiometric | 1 µM | remaining activity | 87% |
| Oc1cccc(-c2nc(N3CCOCC3)c3oc4ncccc4c3n2)c1 | enzyme activity | inhibitor | – | 10 µM | remaining activity | 84% |
| Nc1ncnc2occ(-c3ccc(NC(=O)Nc4cc(C(F)(F)F)ccc4F)cc3)c12 | cell-free assay | inhibitor | – | 20 µM | remaining signal | 0.4% |
| Cn1c2c(c3ccc(Cl)c(Cl)c31)C(C#N)C1(CCCC1)NC2=O (stereo not drawn) | thermal stability | – | DSF | 10 µM | ΔTm | -0.1 °C |
| O=C(O)[C@@H]1[C@@H](Cn2nnc3ccccc3c2=O)CC[C@H]1C(=O)c1ccc(OCCC2CCOCC2)cc1 | cell-free assay | – | competition with immobilised ligand | 1 µM | remaining binding | 94% |
| Cc1sc(C(=O)NC2COC2)cc1-n1cc(NC(=O)Nc2c(F)cccc2Cl)cn1 | enzyme activity | inhibitor | – | 10 µM | remaining activity | 89.2% |
| N#Cc1ccc(Nc2ccc3[nH]c(=O)[nH]c3c2)c(Cl)c1 | cell-free assay | – | competition with immobilised ligand | 1 µM | remaining binding | 100% |
| CC/C(=N\NC(=O)NCc1cccc(O)c1)c1ccc(O)c(C)c1O | enzyme activity | inhibitor | – | 0.1 µM | inhibition | -2.6% |

| SMILES | observed | action | technique | tested at | measurement | result |
| --- | --- | --- | --- | --- | --- | --- |
| COc1cc(-c2cc(-c3ccc(N4CCNCC4)cc3)cnc2C)cc(OC)c1OC | enzyme activity | inhibitor | – | 1 µM | inhibition | 1% |
| Cn1c2c(c3ccc(Cl)c(Cl)c31)C(C#N)C(C)(C)NC2=O (stereo not drawn) | thermal stability | – | DSF | 10 µM | ΔTm | 1.4 °C |
| Cc1ccc(Nc2nccc(N(C)c3ccc4c(C)n(C)nc4c3)n2)cc1S(N)(=O)=O | enzyme activity | inhibitor | – | 0.3 µM | inhibition | -11% |
| CN(c1ncccc1CNc1nc(Nc2ccc3c(c2)CC(=O)N3)ncc1C(F)(F)F)S(C)(=O)=O | enzyme activity | inhibitor | – | 1 µM | inhibition | 42.1% |
| CC(C)(C)C(=O)c1sc(NC2CCCCC2)nc1N | enzyme activity | inhibitor | – | 10 µM | remaining activity | 102% |
| O=C(O)c1cc(-c2ccc(C3CCNCC3)cc2)c2ccc(-c3ccc(C(F)(F)F)cc3)cc2c1 | cell-free assay | – | competition with immobilised ligand | 1 µM | remaining binding | 97% |
| COc1cc2ncnc(Nc3ccc(Oc4ccccc4)cc3C)c2cc1OC | enzyme activity | inhibitor | – | 1 µM | inhibition | 1% |
| Cc1nc(Cc2cccc(C(F)(F)F)c2)sc1-c1ccc(C(N)=O)nc1 | cell-free assay | – | competition with immobilised ligand | 1 µM | remaining binding | 99% |
| Cn1c(=O)n(-c2ccc(C(C)(C)C#N)cc2)c2c3cc(-c4cnc5ccccc5c4)ccc3ncc21 | enzyme activity | inhibitor | – | 10 µM | remaining activity | 100% |
| Cc1ccc(NC(=O)c2ccc(CN3CCN(C)CC3)cc2)cc1Nc1nc(-c2cccnc2)cs1 | cell-free assay | – | – | 0.5 µM | remaining signal | 101% |
| CNC(=O)c1cc2c(Oc3ccc(NC(=O)C4(C(=O)Nc5ccc(F)cc5)CC4)cc3)ccnc2cc1OC | enzyme activity | inhibitor | radiometric | 1 µM | inhibition | 83% |
| Cn1c2c(c3ccc(Cl)c(Cl)c31)C(C#N)C1(CCN(C(=O)OC(C)(C)C)CC1)NC2=O (racemic) | thermal stability | – | DSF | 10 µM | ΔTm | -0.1 °C |
| CNC(=O)c1ccc(Nc2ncc(C(F)(F)F)c(NCc3nccnc3N(C)S(C)(=O)=O)n2)cc1 | cell-free assay | – | competition with immobilised ligand | 0.1 µM | remaining binding | 91% |
| CN1CCC2(CC1)NC(=O)c1c(c3ccc(Cl)c(Cl)c3n1C)C2C#N (racemic) | thermal stability | – | DSF | 10 µM | ΔTm | 0.4 °C |
| O=C(NCc1ncc(C(F)(F)F)cc1Cl)c1ccc2c(c1)C1(CCS(=O)(=O)CC1)[C@H](C1CC1)N2S(=O)(=O)c1ccc(F)cc1 | cell-free assay | – | competition with immobilised ligand | 1 µM | remaining binding | 99% |
| CCN(CC)CCNC(=O)c1c(C)[nH]c(/C=C2\C(=O)Nc3ccc(F)cc32)c1C | enzyme activity | inhibitor | – | 10 µM | inhibition | -5% |
| CN(C)C1CCN(CC#Cc2nn(C3CCCC3)c3nc(NCc4ccccc4)ncc23)C1 (stereo not drawn) | enzyme activity | inhibitor | FRET | 1 µM | inhibition | 0% |
| Cc1nc(C2CCN(C(=O)c3ccc(OC(F)(F)F)cc3N)CC2)c2ncc(N3CCN(C)CC3)cc2n1 | cell-free assay | – | competition with immobilised ligand | 1 µM | remaining binding | 100% |
